These results are taken from ChEMBL document CHEMBL5715941, “AZD1152, a selective inhibitor of Aurora B kinase, inhibits human tumor xenograft growth by inducing apoptosis” (Clin Cancer Res, 2007).

Assay [1] has as its system SW-620. The assay is described as follows: Induction of polyploidy in human SW620 cells at 300 nmol/L incubated for 48 hrs by flow cytometry analysis. Format: functional, cell-based. In a few lines: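 SW620 cells were grown in L-15 with 10% heat-inactivated FCS at 37°C without CO2. They were exposed to AZD1152-HQPA for 0, 24 or 48 h, fixed in 70% ethanol at −20°C overnight, stained with propidium iodide (10 µg/mL) plus RNase (100 µg/mL), and DNA content was read by flow cytometry.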
Background: Flow cytometry measures light scatter and fluorescence of single cells or particles in a stream.

Assay [2] has as its system SW-620. The assay is described as follows: Antitumor activity against human SW620 cells xenografted in immunodeficient Swiss athymic mouse assessed as maximum inhibition of tumor volume at 25 mg/kg/day, sc for 48 hrs on days 7 to 9 and measured on day 14 relative to control. It counts as functional. As to conditions: SW-620, 192 h, time 8 day. In outline: (§1)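 Male Swiss athymic nude mice, 8-12 wk; tumor cells (1×10^6-1×10^7, 50:50 Matrigel) implanted s.c. on flank. Randomized (n = 8-11) at 0.2-0.5 cm3. AZD1152 in Tris buffer pH 9, or vehicle (0.3 mol/L Tris), by 48-h s.c. osmotic mini-pump infusion (two 24-h pumps in sequence). Caliper volumes up to 3×/week; growth inhibition from change in control vs treated volume; one-tailed t test.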
For orientation: A xenograft is tissue or cells of one species grown in another, often human tumour cells in immunodeficient mice.

For the next assay, the system named is HL-60. The assay is described as follows: Antitumor activity against human HL-60 cells xenografted in immunodeficient Swiss athymic mouse assessed as maximum inhibition of tumor volume at 150 mg/kg/day, sc for 48 hrs on days 16 to 18 and measured on day 18 relative to control. Format: functional. As to conditions: HL-60, 72 h, time 3 day. In outline: as §1

The next assay relates to COLO 205. The assay is described as follows: Antitumor activity against human COLO 205 cells xenografted in immunodeficient Swiss athymic mouse assessed as maximum inhibition of tumor volume at 150 mg/kg/day, sc for 48 hrs on days 5 to 7 and measured on day 18 relative to control. It counts as functional. As to conditions: COLO 205, 336 h, time 14 day. In a few lines: as §1

Assay [3] concerns SW-620. The assay is described as follows: Antitumor activity against human SW620 cells xenografted in Swiss nude mouse assessed as inhibition in PhH3 level at 0.5 mg/kg/day, sc measured over 48 hrs by flow cytometry analysis relative to control. It counts as functional. In outline: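 Male nude mice with palpable s.c. SW620 tumors (n = 4/group) received AZD1152 (0.5-150 mg/kg/d) or vehicle by constant 48-h s.c. mini-pump infusion. Tumors were then excised, fixed and disaggregated. Flow cytometry with propidium iodide gave DNA content (2N, 4N, >4N), and rabbit anti-PhH3 with fluorescein anti-rabbit IgG gave PhH3-positive cells (%).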

Assay [4] deals with SW-620. The assay is described as follows: Antitumor activity against human SW620 cells xenografted in nude athymic rat assessed as reduction in total cellular content at 25 mg/kg/day, iv for 4 consecutive days and measured on 5 day by H&E staining based immunohistochemistry analysis. Format: functional, organism-based. In a few lines: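 Nude rats bearing SW620 tumors were dosed i.v. with AZD1152 at 25 mg/kg/d or with vehicle on days 1-4. Subgroups (n = 3) were killed at set days. Tumor and bone marrow sections were H&E-stained and examined histologically.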

Calls of active or inactive are those of the source. The rule behind the calls is not given here.

Broadly, the inhibition in vivo is the drop in the measured response relative to a control, in per cent. Regarding `CCN(CCCOc1ccc2c(Nc3cc(CC(=O)Nc4cccc(F)c4)[nH]n3)ncnc2c1)CCOP(=O)(O)O` [BARASERTIB], the result with SW-620 [1] and in the assay on SW-620 [4] was Active. The inhibition in vivo at 25 mg/kg/day in the assay with SW-620 [2] is 65%. Besides, the inhibition in vivo at 150 mg/kg/day in the assay on HL-60 and in the assay on COLO 205 was > 100% throughout. In addition, the inhibition in vivo at 0.5 mg/kg/day with SW-620 [3] came to 52%.
